Reference: ChEMBL document CHEMBL2385063, “Identification of 2-(2-(1-naphthoyl)-8-fluoro-3,4-dihydro-1H-pyrido[4,3-b]indol-5(2H)-yl)acetic acid (setipiprant/ACT-129968), a potent, selective, and orally bioavailable chemoattractant receptor-homologous molecule expressed on Th2 cells (CRTH2) antagonist” (J Med Chem, 2013)
In brackets after ≈: the same amount, converted by molar mass. Activity calls are given as the source filed them. No cut-off for these calls is given here.

Legend:
[1] = Half life in simulated gastric fluid at 2 uM by LC-MS analysis; format: physicochemical
Outline: (§1)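 Compounds were incubated in simulated gastric fluid for 1 h or simulated intestinal fluid for 4 h. Unchanged parent was quantified by LC-MS.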

[2] = Half life in simulated intestinal fluid at 2 uM by LC-MS analysis; format: physicochemical; outline: as §1
[3] = target: T1, Prostaglandin E2 receptor EP1 subtype (Homo sapiens, UniProt P34995); assay: Antagonist activity at human prostanoid EP1 receptor expressed in CHOK1 cells assessed as inhibition of PGE2-induced calcium flux after 60 mins by FLIPR assay; format: functional, cell-based, CHO-K1
T1 sequence (P34995 whole entry): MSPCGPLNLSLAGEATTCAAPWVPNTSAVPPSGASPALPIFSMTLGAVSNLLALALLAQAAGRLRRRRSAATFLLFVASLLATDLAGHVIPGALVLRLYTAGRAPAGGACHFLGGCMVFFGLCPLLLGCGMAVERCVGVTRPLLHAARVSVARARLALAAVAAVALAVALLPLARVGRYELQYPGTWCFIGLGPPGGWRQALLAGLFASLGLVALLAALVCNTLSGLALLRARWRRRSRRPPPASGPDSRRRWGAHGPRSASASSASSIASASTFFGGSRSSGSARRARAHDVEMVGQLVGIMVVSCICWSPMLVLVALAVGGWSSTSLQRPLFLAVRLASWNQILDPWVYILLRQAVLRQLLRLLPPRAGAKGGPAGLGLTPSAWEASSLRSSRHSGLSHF

[4] = Intrinsic clearance in rat liver microsomes measured per mg of protein at 1 uM by LC/MS-MS analysis; format: ADME, Microsome; conditions: read-out: CLH
[5] = organism: Homo sapiens; assay: Selectivity factor, ratio of IC50 for recombinant human prostanoid DP1 receptor to IC50 for recombinant human CRTH2 receptor
Outline: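 hDP₁ IC₅₀ came from competitive [³H]PGD₂ binding on CHO cells stably overexpressing recombinant hDP₁. hCRTh2 IC₅₀ came from [³H]PGD₂ (2.5 nM) displacement on membranes of HEK-293 cells stably expressing hCRTh2, incubated 90 min at room temperature, filtered and counted. f_Sel = IC₅₀(hDP₁)/IC₅₀(hCRTh2).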

[6] = target: T2, Prostaglandin D2 receptor 2 (Homo sapiens, UniProt Q9Y5Y4); assay: Antagonist activity at CRTH2 receptor in human eosinophils assessed as inhibition of PGD2-induced cell shape change incubated for 10 mins prior to PGD2 induction measured after 5 mins by FACS flow cytometric analysis in presence of human plasma
T2 sequence (Q9Y5Y4 whole entry): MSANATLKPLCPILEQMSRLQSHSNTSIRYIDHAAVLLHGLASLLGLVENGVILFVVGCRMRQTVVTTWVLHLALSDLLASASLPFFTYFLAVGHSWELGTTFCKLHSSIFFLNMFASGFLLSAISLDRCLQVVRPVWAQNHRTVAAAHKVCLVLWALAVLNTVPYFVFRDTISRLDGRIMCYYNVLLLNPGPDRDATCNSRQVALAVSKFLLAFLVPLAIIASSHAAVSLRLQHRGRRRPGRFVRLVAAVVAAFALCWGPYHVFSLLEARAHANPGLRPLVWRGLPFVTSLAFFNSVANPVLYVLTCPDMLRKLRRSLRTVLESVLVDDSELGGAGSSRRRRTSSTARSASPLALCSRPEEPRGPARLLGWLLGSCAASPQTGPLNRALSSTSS

[7] = Intrinsic clearance in rat hepatocytes measured per 10^6 cells at 1 uM by LC/MS-MS analysis; format: ADME, cell-based, Hepatocyte; conditions: read-out: CLH
[8] = Elimination half life in human plasma at 1 mM by HR-LC-MS analysis; format: ADME, cell-free; conditions: read-out: beta t1/2
[9] = Intrinsic clearance in human liver microsomes measured per mg of protein at 1 uM by LC/MS-MS analysis; format: ADME, Microsome; conditions: read-out: CLH
[10] = n-octanol-KH2PO4-Na2HPO4 buffer partition coefficient, log D of the compound at pH 7.4 by shake flask method; format: physicochemical
[11] = target: T3, Prostaglandin D2 receptor 2 (Rattus norvegicus) (UniProt Q6XKD3); assay: Antagonist activity at rat CRTH2 receptor assessed as inhibition of calcium flux by cell-based FLIPR assay; format: functional
T3 sequence (whole entry): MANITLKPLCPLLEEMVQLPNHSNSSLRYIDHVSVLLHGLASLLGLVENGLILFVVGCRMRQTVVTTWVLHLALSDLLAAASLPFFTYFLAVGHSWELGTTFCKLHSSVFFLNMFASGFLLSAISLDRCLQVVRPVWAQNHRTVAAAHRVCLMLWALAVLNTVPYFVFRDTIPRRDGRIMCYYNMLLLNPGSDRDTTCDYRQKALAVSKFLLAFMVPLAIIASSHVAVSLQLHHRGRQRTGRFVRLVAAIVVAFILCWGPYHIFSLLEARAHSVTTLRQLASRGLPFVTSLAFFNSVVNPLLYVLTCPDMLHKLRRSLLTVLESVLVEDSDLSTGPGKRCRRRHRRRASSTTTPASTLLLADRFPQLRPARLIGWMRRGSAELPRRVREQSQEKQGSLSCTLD

[12] = Elimination half life in Sprague-Dawley rat plasma at 1 mM by HR-LC-MS analysis; format: ADME, cell-free; conditions: read-out: beta t1/2
[13] = target: Cytochrome P450 2C9 (Homo sapiens, UniProt P11712); assay: Inhibition of CYP2C9 in human liver microsomes assessed as diclofenac 4'-hydroxylation by LC-MS/MS analysis; format: ADME, Microsome
[14] = target: Prostaglandin E2 receptor EP4 subtype (Homo sapiens, UniProt P35408); assay: Displacement of [3H]PGE2 from recombinant human prostanoid EP4 receptor expressed in HEK293 cell membranes after 90 mins by scintillation counting analysis
[15] = target: T2, Prostaglandin D2 receptor 2; assay: Displacement of [3H]PGD2 from recombinant human CRTH2 receptor expressed in HEK293 cell membranes after 90 mins by scintillation counting analysis in presence of human serum albumin
Outline: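 Same hCRTH2 HEK293 membrane [3H]PGD2 (2.5 nM) displacement, 90 min at room temperature, with 0.5% human serum albumin added to the assay buffer; scintillation counting.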

[16] = target: T2, Prostaglandin D2 receptor 2; assay: Antagonist activity at human CRTH2 receptor expressed in HEK293 cells assessed as inhibition of PGD2-induced calcium flux after 5 mins by FLIPR assay; format: functional, cell-based
Outline: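 HEK-293 cells stably expressing hCRTh2 were loaded with 4 μM Fluo-4 AM for 40 min at 37 °C in HBSS/20 mM HEPES pH 7.2. Compound was added 5 min before 50 nM PGD2 (final) in buffer with 0.05% BSA. Peak fluorescence was normalised to no-antagonist control after baseline subtraction; IC50 from four-parameter fit.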

[17] = Solubility of the compound in aqueous buffer at pH 4; format: physicochemical
Outline: (§2)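 Compound was stirred in water, 60 mM citrate buffer pH 4 or 70 mM phosphate buffer pH 7 at 300 rpm, 25 °C, for 24 h. The mixture was filtered, and the filtrate concentration was measured by HPLC-UV at 250 nm against a calibration curve.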

[18] = Solubility of the compound in aqueous buffer at pH 7; format: physicochemical; outline: as §2

Cytochrome P450 2C9, sequence (P11712 whole entry): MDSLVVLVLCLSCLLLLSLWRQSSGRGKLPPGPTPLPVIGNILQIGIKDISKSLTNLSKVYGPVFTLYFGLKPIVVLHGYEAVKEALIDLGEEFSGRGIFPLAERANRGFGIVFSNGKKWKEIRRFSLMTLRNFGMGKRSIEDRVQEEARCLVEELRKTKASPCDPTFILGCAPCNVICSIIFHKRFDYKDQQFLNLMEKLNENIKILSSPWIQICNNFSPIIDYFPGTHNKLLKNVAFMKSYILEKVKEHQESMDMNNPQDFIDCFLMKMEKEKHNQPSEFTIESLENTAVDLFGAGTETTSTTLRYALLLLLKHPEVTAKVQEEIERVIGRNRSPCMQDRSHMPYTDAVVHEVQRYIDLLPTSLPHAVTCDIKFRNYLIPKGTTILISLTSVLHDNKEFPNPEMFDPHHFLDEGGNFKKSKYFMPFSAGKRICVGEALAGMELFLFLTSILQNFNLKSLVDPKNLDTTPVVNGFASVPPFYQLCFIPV
Prostaglandin E2 receptor EP4 subtype, sequence (P35408 whole entry): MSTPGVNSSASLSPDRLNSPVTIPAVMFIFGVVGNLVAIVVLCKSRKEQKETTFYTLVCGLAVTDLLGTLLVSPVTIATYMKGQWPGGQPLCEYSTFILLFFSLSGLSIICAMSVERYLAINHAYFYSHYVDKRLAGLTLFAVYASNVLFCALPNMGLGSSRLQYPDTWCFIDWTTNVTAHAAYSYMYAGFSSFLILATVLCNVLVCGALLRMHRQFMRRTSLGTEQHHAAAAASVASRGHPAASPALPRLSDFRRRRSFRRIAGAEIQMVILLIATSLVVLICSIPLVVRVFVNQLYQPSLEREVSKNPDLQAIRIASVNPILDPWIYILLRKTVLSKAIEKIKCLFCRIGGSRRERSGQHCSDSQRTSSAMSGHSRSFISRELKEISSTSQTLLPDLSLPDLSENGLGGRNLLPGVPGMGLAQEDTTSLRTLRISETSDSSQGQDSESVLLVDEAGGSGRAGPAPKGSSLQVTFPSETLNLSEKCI

| SMILES | half-life at 2 µM [1] [h] | half-life at 2 µM [2] [h] | IC50 [3] [nM] | microsomal CLint at 1 µM [4] [µL/min/mg] | Ratio IC50 [5] | IC50 [6] [nM] | hepatocyte CLint at 1 µM [7] [µL/min/1e6 cells] | half-life [8] [h] | microsomal CLint at 1 µM [9] [µL/min/mg] | logD [10] | inhibition [11] | half-life [12] [h] | IC50 [13] [nM] | IC50 [14] [nM] | IC50 [15] [nM] | IC50 [16] [nM] | solubility [17] [µg/mL] | solubility [18] [µg/mL] |
| --- | --- | --- | --- | --- | --- | --- | --- | --- | --- | --- | --- | --- | --- | --- | --- | --- | --- | --- |
| O=C(O)Cn1c2c(c3ccccc31)CN(C(=O)c1ccccc1)CC2 | > 1 | > 4 | > 25000 | < 4 | > 580 | 110 | 0.9 | > 4 | 5 | -1.2 | Active | > 4 | 15000 | – | – | – | – | – |
| O=C(O)Cn1c2c(c3cc(C(F)(F)F)ccc31)CN(C(=O)c1cccc3ccccc13)CC2 | – | – | > 25000 | – | 200 | 180 | – | – | – | – | Active | – | – | > 10000 | 70 | 20 | – | – |
| O=C(O)Cn1c2c(c3ccccc31)CN(C(=O)c1cccc3ccccc13)CC2 | > 1 | > 4 | > 25000 | 36 | 87 | 1120 | 1.5 | > 4 | < 4 | 0.2 | inactive | > 4 | 40000 | > 10000 | 420 | 30 | 90 (≈ 234 µM) | 830 (≈ 2160 µM) |
